Experiments:
Format in all cases: functional, cell-based
[1] = Cytotoxicity against human […] cells by MTT assay
Outline: (§1)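 Cells grown in RPMI-1640 with 10% (v/v) fetal calf serum, 100 μg ml⁻¹ penicillin and 100 μg ml⁻¹ streptomycin at 37 °C, humidified 5% CO₂, in 96-well cultures. Compounds from DMSO stocks; final DMSO 2% (v/v) or lower. MTT staining read as optical density. IC50 is the concentration reducing OD by 50% vs untreated cells. Mean ± SD of at least five independent determinations. Top concentration 300 μM.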

HepG2 = experiment: Cytotoxicity against human HepG2 cells by MTT assay; outline: as §1
MCF7 = experiment: Cytotoxicity against human MCF7 cells by MTT assay; outline: as §1
OS-RC-2 = experiment: Cytotoxicity against human OS-RC2 cells by MTT assay; outline: as §1
786-0 = experiment: Cytotoxicity against human 786-0 cells by MTT assay; outline: as §1
769-P = experiment: Cytotoxicity against human 769-P cells by MTT assay; outline: as §1
A-375 = experiment: Cytotoxicity against human A375 cells by MTT assay; outline: as §1
HT-29 = experiment: Cytotoxicity against human HT-29 cells by MTT assay; outline: as §1
KB = experiment: Cytotoxicity against human KB cells by MTT assay; outline: as §1
CWR22R = experiment: Cytotoxicity against human 22Rv1 cells by MTT assay; outline: as §1

SMILES	IC50 [1] [µM]	IC50 (HepG2) [µM]	IC50 (MCF7) [µM]	IC50 (OS-RC-2) [µM]	IC50 (786-0) [µM]	IC50 (769-P) [µM]	IC50 (A-375) [µM]	IC50 (HT-29) [µM]	IC50 (KB) [µM]	IC50 (CWR22R) [µM]
OCCNc1[nH]ccc2c3ccccc3nc1-2	> 300	130	> 300	220	> 300	272	> 300	> 300	> 300	136
NCCNC(=O)c1nccc2c3ccccc3n(CCCc3ccccc3)c12	20	15.9	22.3	15.7	11.8	32.5	13.7	17.9	9.9	10.8
CCCCn1c2ccccc2c2ccnc(Br)c21	> 300	> 300	256	136	> 300	> 300	> 300	186	> 300	236
NCCNc1nccc2c3ccccc3n(Cc3c(F)c(F)c(F)c(F)c3F)c12	11.9	12.8	15.1	12	5.8	10.4	12	9.9	11.8	12.5
NCCNC(=O)c1nccc2c1[nH]c1ccccc12	77.7	122	80.4	63.9	86.1	124	65.3	55.6	118	124
Brc1nccc2c3ccccc3n(CCCc3ccccc3)c12	> 300	> 300	> 300	93.9	> 300	123	> 300	86.6	> 300	88
NCCCCCCNC(=O)c1nccc2c1[nH]c1ccccc12	109	85.5	46.8	58.5	72.7	75.3	37.7	73.2	86.9	33.6
NCCNc1nccc2c1[nH]c1ccccc12	36	30.6	87.2	40	31.9	31.5	33.4	33.4	25.4	41.3
CC[N+](C)(CC)CCCNC(=O)c1nccc2c1[nH]c1ccccc12	> 300	> 300	> 300	> 300	> 300	> 300	> 300	> 300	> 300	> 300
Fc1c(F)c(F)c(Cn2c3ccccc3c3ccnc(Br)c32)c(F)c1F	> 300	> 300	> 300	> 300	> 300	> 300	> 300	> 300	> 300	> 300
NCCNc1nccc2c3ccccc3n(CCCc3ccccc3)c12	9.6	13.3	9.3	4.6	6.9	11.1	7.3	5.6	4.9	8.6
NCCCCCCNc1nccc2c3ccccc3n(CCCc3ccccc3)c12	12.4	12.1	17.9	8.4	11.3	13.6	16.3	21.5	13	11.5
CCN(CC)CCCNC(=O)c1nccc2c1[nH]c1ccccc12	174	243	164	93.9	111	54	107	61.2	62.3	46.2
NCCCCNc1nccc2c3ccccc3n(CCCc3ccccc3)c12	8	4	12.8	4.2	2.7	2.2	9.5	17.5	11.3	2.9
CC[N+](CC)(CCCNC(=O)c1nccc2c1[nH]c1ccccc12)Cc1ccccc1	> 300	> 300	51.1	> 300	137	101	> 300	> 300	> 300	71.4
NCCNc1nccc2c3ccccc3n(Cc3ccc(F)cc3)c12	9.7	4.4	21.4	16.3	18.8	1.8	15.6	9.1	19.1	17.9
CCN(CC)CCCNC(=O)c1nccc2c3ccccc3n(CCCc3ccccc3)c12	22.3	22.1	31.4	36.9	31.4	61	33.8	53.4	14	26.9
Fc1ccc(Cn2c3ccccc3c3ccnc(Br)c32)cc1	> 300	> 300	> 300	> 300	> 300	252	> 300	245	> 300	> 300
CCCCn1c2ccccc2c2ccnc(NCCN)c21	25.3	6.6	33.6	9.3	18.9	68.7	22.8	13.3	20.5	14.2
